PRMT1 FP inh = inhibitors of human PRMT1; AID 652257; inhibition, % at 2.79 µM; recombinant PRMT1, activity-based probe fluorescence polarization; 370,000 tested, 1.3% active;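 active means inhibition above about 21% made by adding two undisclosed values, limit read from the data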
TCR-CD3 inh = human TCR-CD3 binding inhibition. 360,000 tested, 0.37% active. inhibition, % at 9.4 µM. TAMRA-labeled TCR probe fluorescence, biochemical. AID 651800;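 further: recombinant mutant TCR 2C K166C tagged with TAMRA read by polarization; 0% = receptor in buffer alone and 100% = receptor with positive control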
SIAE primary = inhibitors of human sialic acid acetylesterase SIAE; Q9HAT2; SIAE FP-Rh probe binding, fluorescence polarization; inhibition, % at 9.66 µM; 370,000 tested, 0.69% active; AID 1053197;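 active means inhibition above a cutoff: mean of compounds within the control limits plus 3 SD of those, cut at about 17% in these data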;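 further: 0% = plate median of compound wells and 100% = probe without SIAE protein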
ABHD4 inh = inhibitors of mouse ABHD4 | Q8VD66 | purified mABHD4, FP-Rh probe fluorescence polarization | inhibition, % at 8.92 µM | 370,000 tested, 0.54% active | AID 720543;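 active means inhibition exceeding the mean over every tested compound plus 3 SD, cut at about 30% in these data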;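 further: 0% = plate median of compound wells and 100% = S159A mutant with DMSO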
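assay system = mABHD4 protein | compound dosing = single nominal dose of 8.92 µM, 0.89% DMSO final | read-out basis = percent inhibition of probe binding, normalized to plate controls | schedule = Enzyme–compound pre-incubation 45 min, then probe 60 min, both 25 °C | detection = fluorescence polarization, excitation 525 nm, emission 598 nm, BODIPY TMR filters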
HTRA1 inh = blocks human HTRA1 serine peptidase; Q92743; recombinant HTRA1, FP-rhodamine activity-based probe, fluorescence polarization; inhibition, % at 5.96 µM; 340,000 tested, 0.5% active; AID 504803; in the data active means inhibition above about 36%;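 further: 0% = enzyme with DMSO and 100% = wells lacking enzyme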
Target sequence (Q92743 whole entry, looked up): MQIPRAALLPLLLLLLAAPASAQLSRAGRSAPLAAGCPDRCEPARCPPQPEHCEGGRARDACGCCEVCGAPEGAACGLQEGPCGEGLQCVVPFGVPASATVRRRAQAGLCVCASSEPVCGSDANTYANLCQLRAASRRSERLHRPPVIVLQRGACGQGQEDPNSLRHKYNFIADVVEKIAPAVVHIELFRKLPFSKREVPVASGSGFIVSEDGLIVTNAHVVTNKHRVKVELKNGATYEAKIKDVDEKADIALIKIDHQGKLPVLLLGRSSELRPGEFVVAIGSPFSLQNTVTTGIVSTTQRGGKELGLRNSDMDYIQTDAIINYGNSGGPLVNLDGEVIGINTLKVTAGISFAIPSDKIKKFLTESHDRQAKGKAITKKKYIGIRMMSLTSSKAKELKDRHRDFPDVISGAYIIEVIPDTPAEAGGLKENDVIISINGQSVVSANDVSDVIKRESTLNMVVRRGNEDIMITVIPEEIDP
rCAG RNA binder = molecules binding r(CAG) RNA repeats | AID 651821 | 370,000 tested, 1.3% active | r(CAG) RNA repeat, TO-PRO-1 dye displacement fluorescence | inhibition, % at 3 µM;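 active means inhibition above the plate cutoff, the mean of all test compounds on that plate plus 3 SD, cut at about 35% in these data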;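 further: 0% = DMSO alone and 100% = 100 µM mitoxantrone as full dye displacement; higher means more dye released from RNA so lower well fluorescence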
BSA TAMRA ctr = interferes with TAMRA-BSA probe, flagging TCR-CD3 hits; shares compounds with TCR-CD3 inh; TAMRA-labeled BSA probe fluorescence counterscreen; inhibition, % at 9.4 µM; 1,200 tested, 10% active; AID 652035; in the data active means inhibition above about 23%;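 further: 0% = buffer low control and 100% = reference high control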
TCR-CD3 conf = TCR-CD3 interaction inhibition, confirmation; shares compounds with TCR-CD3 inh; TAMRA-labeled TCR probe fluorescence binding assay; inhibition, % at 9.4 µM; 1,200 tested, 48% active; AID 652036
Numbers without * were called inactive. Most compounds without a hit are left out; they make up all but 3.5% or so of the library. Unless noted, no stated cut-off is given here; in the data, active means inhibition above about 19%; inactive means the rest.

What do the screens show for `O=C(N/N=C/c1cccc([N+](=O)[O-])c1O)C(O)(c1ccccc1)c1ccccc1`?
PRMT1 FP inh: 4; TCR-CD3 inh: 28*; SIAE primary: 1; ABHD4 inh: 12; HTRA1 inh: 11; rCAG RNA binder: 20; BSA TAMRA ctr: -12; TCR-CD3 conf: 26*

How did CC(C)N1CCCCC(NC(=O)c2cccs2)C1=O (stereo not drawn) do in these assays?
PRMT1 FP inh: 5; SIAE primary: -4; ABHD4 inh: -6; rCAG RNA binder: 2

How did Cn1c(=O)cc(OCCCC(=O)Nc2cc(-c3cn[nH]c3)ccn2)c2ccccc21 do in these assays?
PRMT1 FP inh: -4; SIAE primary: -3; ABHD4 inh: 4

Results for O=C(NNC(=O)c1ccccc1O)c1ccc(Cl)c(S(=O)(=O)N2CCCCC2)c1 ?
PRMT1 FP inh: 1; TCR-CD3 inh: 27*; SIAE primary: 8; ABHD4 inh: 13; HTRA1 inh: 35; rCAG RNA binder: 19; BSA TAMRA ctr: -10; TCR-CD3 conf: 20*

Results for CCOC(=O)Cc1nc(N2CCCN(C(C)=O)CC2)c2c(C)c(C(=O)OCC)sc2n1 ?
PRMT1 FP inh: 7; SIAE primary: -3; ABHD4 inh: 4; rCAG RNA binder: 4

How did Cc1cccc(NC(=O)NNC(=O)c2ccc3ccccc3c2O)c1 do in these assays?
PRMT1 FP inh: 1; TCR-CD3 inh: 33*; SIAE primary: 17; ABHD4 inh: 13; HTRA1 inh: 15; rCAG RNA binder: 10; BSA TAMRA ctr: -8; TCR-CD3 conf: 29*

How did COc1ccc(-n2c(SCC(=O)Nc3ccc(Oc4ccccc4)cc3)nnc2-c2cccnc2)cc1 do in these assays?
PRMT1 FP inh: 4; SIAE primary: -2; ABHD4 inh: -3; rCAG RNA binder: 10

Results for O=C(CSc1nnc(-c2ccccc2)n1-c1ccccc1)Nc1ccc(Oc2ccccc2)cc1 ?
PRMT1 FP inh: -1; SIAE primary: 10; ABHD4 inh: -1; rCAG RNA binder: 8

How did CC1(C)CC2CC(C)(CN2S(=O)(=O)c2ccc(C(=O)Nc3ccc(S(=O)(=O)N4CCOCC4)cc3)cc2)C1 (stereo not drawn) do in these assays?
PRMT1 FP inh: 1; TCR-CD3 inh: 41*; SIAE primary: -111; ABHD4 inh: -48; HTRA1 inh: -75; rCAG RNA binder: 21; BSA TAMRA ctr: 23*; TCR-CD3 conf: 56*

How did Cc1ccc(NC(=O)C(OC(=O)c2ccc(NC(N)=O)cc2)c2ccccc2)cc1Cl (stereo not drawn) do in these assays?
PRMT1 FP inh: -2; TCR-CD3 inh: 46*; SIAE primary: -49; ABHD4 inh: -131; HTRA1 inh: -97; rCAG RNA binder: 22; BSA TAMRA ctr: 18; TCR-CD3 conf: 32*

What do the screens show for `S=C(NCc1ccco1)Nc1ccc(Br)cn1`?
PRMT1 FP inh: 6; TCR-CD3 inh: 1; SIAE primary: -1; ABHD4 inh: -3; HTRA1 inh: -5; rCAG RNA binder: 3

Results for S=c1[nH]nc(-c2ccccn2)n1/N=C/c1c(Cl)cccc1Cl ?
PRMT1 FP inh: -3; TCR-CD3 inh: 3; SIAE primary: 7; ABHD4 inh: 3; HTRA1 inh: 3; rCAG RNA binder: 1

Results for O=C(NCc1c(F)cccc1F)C1CCCN(c2ncccn2)C1 (stereo not drawn) ?
PRMT1 FP inh: 5; SIAE primary: 1; ABHD4 inh: -9; rCAG RNA binder: -1

Results for CC(C)C(=O)Nc1ccc(C(=O)NNC(=S)NC(=O)c2ccco2)cc1 ?
PRMT1 FP inh: 6; TCR-CD3 inh: 33*; SIAE primary: -1; ABHD4 inh: -1; HTRA1 inh: 4; rCAG RNA binder: -1; BSA TAMRA ctr: -1; TCR-CD3 conf: 36*

Results for CCOC(=O)c1sc(NC(=O)C(CC)OC(=O)c2ccco2)nc1C (stereo not drawn) ?
PRMT1 FP inh: -1; TCR-CD3 inh: 19*; SIAE primary: -12; ABHD4 inh: -5; HTRA1 inh: -5; rCAG RNA binder: 0; BSA TAMRA ctr: -1; TCR-CD3 conf: -1

Source: PubChem BioAssay
